Data published in ChEMBL document CHEMBL3046318, “Synthesis of a combinatorial library of amides and its evaluation against the fall armyworm, Spodoptera frugiperda” (2011).

Columns and labels:
Type in all cases: functional
Spodoptera frugiperda [1] = assay: Insecticidal activity against 5 day old second instar larvae of Spodoptera frugiperda (fall armyworm) measured after 48 hr topical administration
Method in brief: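 Topical application to second instar larvae, 1 μL per insect in acetone (control: acetone alone). About 300 mg of artificial diet supplied 1 h after application. Mortality counted at 48 h. Five replicates. Single-sample screens of mixtures were run at 2000 mg L-1, with means compared by Tukey test (P ≤ 0.05). LD50 from log dose probit lines, with Abbott correction for control mortality.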

Spodoptera frugiperda [2] = assay: Insecticidal activity against pupal phase Spodoptera frugiperda (fall armyworm) assessed as mortality at 50 mg/kg compound administration with artificial diet (reference value: 13.3%)
Method in brief: (§1)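 Ingestion assay on first instar larvae (1 day old), 30 per treatment and per control. Compound was dissolved in acetone, mixed with the diet's ascorbic acid (1.8 g), dried under vacuum at 40 °C, then incorporated into a bean/wheat germ artificial diet at 1-100 mg kg-1. Mortality recorded for the larval phase, the pupal phase and the total cycle.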

Spodoptera frugiperda [3] = assay: Insecticidal activity against larval phase Spodoptera frugiperda (fall armyworm) assessed as mortality at 1 mg/kg compound administration with artificial diet (reference value: 6.66%); method in brief: as §1
Spodoptera frugiperda [4] = assay: Insecticidal activity against larval phase Spodoptera frugiperda (fall armyworm) assessed as mortality at 10 mg/kg compound administration with artificial diet (reference value: 6.66%); method in brief: as §1
Spodoptera frugiperda [5] = assay: Insecticidal activity against pupal phase Spodoptera frugiperda (fall armyworm) assessed as mortality at 1 mg/kg compound administration with artificial diet (reference value: 13.3%); method in brief: as §1
Spodoptera frugiperda [6] = assay: Insecticidal activity against larval phase Spodoptera frugiperda (fall armyworm) assessed as mortality at 100 mg/kg compound administration with artificial diet (reference value: 6.66%); method in brief: as §1
Spodoptera frugiperda [7] = assay: Insecticidal activity against Spodoptera frugiperda (fall armyworm) during total cycle assessed as mortality at 100 mg/kg compound administration with artificial diet (reference value: 13.3%); method in brief: as §1
Spodoptera frugiperda [8] = assay: Insecticidal activity against larval phase Spodoptera frugiperda (fall armyworm) assessed as mortality at 50 mg/kg compound administration with artificial diet (reference value: 6.66%); method in brief: as §1
Spodoptera frugiperda [9] = assay: Insecticidal activity against Spodoptera frugiperda (fall armyworm) during total cycle assessed as mortality at 50 mg/kg compound administration with artificial diet (reference value: 13.3%); method in brief: as §1
Spodoptera frugiperda [10] = assay: Insecticidal activity against pupal phase Spodoptera frugiperda (fall armyworm) assessed as mortality at 100 mg/kg compound administration with artificial diet (reference value: 13.3%); method in brief: as §1
Spodoptera frugiperda [11] = assay: Insecticidal activity against pupal phase Spodoptera frugiperda (fall armyworm) assessed as mortality at 10 mg/kg compound administration with artificial diet (reference value: 13.3%); method in brief: as §1
Spodoptera frugiperda [12] = assay: Insecticidal activity against Spodoptera frugiperda (fall armyworm) during total cycle assessed as mortality at 1 mg/kg compound administration with artificial diet (reference value: 13.3%); method in brief: as §1
Spodoptera frugiperda [13] = assay: Insecticidal activity against Spodoptera frugiperda (fall armyworm) during total cycle assessed as mortality at 10 mg/kg compound administration with artificial diet (reference value: 13.3%); method in brief: as §1

## O=C(c1ccc(OC(F)(F)F)cc1)N1CCCCC1
Spodoptera frugiperda [1]
  LD50: 8.15 µg/mg

## O=C(/C=C/c1ccc(OC(F)(F)F)cc1)N1CCCCC1
Spodoptera frugiperda [2]
  mortality at 50 mg/kg: 69.4%
Spodoptera frugiperda [3]
  mortality at 1 mg/kg: 65.8%
Spodoptera frugiperda [4]
  mortality at 10 mg/kg: 63.3%
Spodoptera frugiperda [5]
  mortality at 1 mg/kg: 61.4%
Spodoptera frugiperda [6]
  mortality at 100 mg/kg: 55%
Spodoptera frugiperda [7]
  mortality at 100 mg/kg: 86.6%
Spodoptera frugiperda [8]
  mortality at 50 mg/kg: 73.3%
Spodoptera frugiperda [9]
  mortality at 50 mg/kg: 93.3%
Spodoptera frugiperda [10]
  mortality at 100 mg/kg: 75%
Spodoptera frugiperda [11]
  mortality at 10 mg/kg: 48.6%
Spodoptera frugiperda [12]
  mortality at 1 mg/kg: 83.3%
Spodoptera frugiperda [13]
  mortality at 10 mg/kg: 86.6%
Spodoptera frugiperda [1]
  LD50: 0.793 µg/mg
